Source: ChEMBL document CHEMBL3804796, “Discovery of Novel 3,3-Disubstituted Piperidines as Orally Bioavailable, Potent, and Efficacious HDM2-p53 Inhibitors” (ACS Med Chem Lett, 2016)
In brackets after ≈: the same amount, converted by molar mass. Activity calls are given as the source filed them. The rule behind the calls is not given here.

Legend:
[1] = tested on: A549; test: Antiproliferative activity against human A549 cells expressing wild type p53 after 72 hrs by CellTitre-Glo assay; format: functional, cell-based
Outline: (§1)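 Cell lines exposed to compound for 72 h; viability read by CellTiter-Glo and IC50 derived. p53 coding-region mutation status of each line established by direct sequencing.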

[2] = tested on: NCI-H460; test: Antiproliferative activity against human NCI-H460 cells expressing wild type p53 after 72 hrs by CellTitre-Glo assay; format: functional, cell-based; outline: as §1
[3] = tested on: NCI-H292; test: Antiproliferative activity against human NCI-H292 cells expressing wild type p53 after 72 hrs by CellTitre-Glo assay; format: functional, cell-based; outline: as §1
[4] = tested on: WM-115; test: Antiproliferative activity against human WM115 cells expressing wild type p53 after 72 hrs by CellTitre-Glo assay; format: functional, cell-based; outline: as §1
[5] = tested on: A-375; test: Antiproliferative activity against human A375 cells expressing wild type p53 after 72 hrs by CellTitre-Glo assay; format: functional, cell-based; outline: as §1
[6] = target: T1, Tumour suppressor p53/oncoprotein Mdm2 (Homo sapiens, UniProt Q00987); test: Inhibition of human recombinant His-tagged MDM2 (1 to 118 residues) interaction with FAM-tagged p53-based peptide (unknown origin) incubated for 15 mins by fluorescence polarization assay; format: protein assay
T1 sequence (P04637 whole entry, the tested form may be a part): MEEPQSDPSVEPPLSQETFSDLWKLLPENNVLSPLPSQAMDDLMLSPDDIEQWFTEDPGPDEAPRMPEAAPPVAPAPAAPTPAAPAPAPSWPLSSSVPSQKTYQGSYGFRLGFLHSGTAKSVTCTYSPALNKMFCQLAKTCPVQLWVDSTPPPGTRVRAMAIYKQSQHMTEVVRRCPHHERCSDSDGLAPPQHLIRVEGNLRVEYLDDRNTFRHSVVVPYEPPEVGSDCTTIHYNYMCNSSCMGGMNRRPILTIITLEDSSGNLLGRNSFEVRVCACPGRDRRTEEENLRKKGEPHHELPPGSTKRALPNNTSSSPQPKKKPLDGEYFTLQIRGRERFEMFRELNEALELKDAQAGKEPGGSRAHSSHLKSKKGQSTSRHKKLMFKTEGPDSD
T1 sequence (Q00987 whole entry, the tested form may be a part): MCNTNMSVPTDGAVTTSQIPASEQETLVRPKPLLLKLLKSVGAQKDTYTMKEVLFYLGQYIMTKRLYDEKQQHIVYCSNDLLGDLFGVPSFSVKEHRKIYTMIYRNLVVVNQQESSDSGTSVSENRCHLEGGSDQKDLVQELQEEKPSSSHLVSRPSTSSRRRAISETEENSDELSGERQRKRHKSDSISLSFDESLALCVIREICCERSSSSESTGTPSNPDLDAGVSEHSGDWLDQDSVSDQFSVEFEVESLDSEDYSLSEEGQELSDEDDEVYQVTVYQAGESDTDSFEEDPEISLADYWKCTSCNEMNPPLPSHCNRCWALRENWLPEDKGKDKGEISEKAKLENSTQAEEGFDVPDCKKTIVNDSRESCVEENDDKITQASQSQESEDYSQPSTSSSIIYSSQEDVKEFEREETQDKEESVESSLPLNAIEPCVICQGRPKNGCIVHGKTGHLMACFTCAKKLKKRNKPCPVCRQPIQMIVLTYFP

[7] = Antiproliferative activity against human SJSA1 cells expressing wild type p53 after 72 hrs by CellTitre-Glo assay; details: SJSA-1, 72 h
[8] = Antiproliferative activity against p53 null human H1299 cells after 72 hrs by CellTitre-Glo assay; format: functional, cell-based; details: NCI-H1299, 72 h
Outline: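 Cancer cell lines of known p53 coding-region status (checked by direct sequencing) were exposed to the compound for 72 h. Viability was read with CellTiter-Glo, and the IC50 was taken from these readings.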

[9] = target: T1, Tumour suppressor p53/oncoprotein Mdm2; test: Inhibition of MDM2/p53 interaction in human HCT116 cells assessed as activation of p53 transcription by luciferase reporter gene assay; format: cell-based, HCT-116
Outline: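 p53 transcriptional activation measured in HCT116 cells with a p53 response element–driven luciferase reporter (P53RE-Luc).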

[10] = Permeability from apical to basolateral side in human Caco2 cells; format: ADME, cell-based; details: Caco-2, read-out: permeability
[11] = tested on: SJSA-1; test: Selectivity ratio of IC50 for p53 null human H1299 cells to IC50 for human SJSA1 cells expressing wild type p53; format: functional
Outline: (§2)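 Ratio of two IC50s, each from a 72 h CellTiter-Glo viability assay. p53 coding-region status was confirmed by direct sequencing. The ratio is p53-mutant (SK-UT-1) or p53-null (H1299) IC50 divided by wild-type p53 (SJSA-1 or HCT116) IC50.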

[12] = Solubility of compound in pH 7.4 phosphate buffer; format: physicochemical
[13] = tested on: Canis familiaris; test: Dose normalized AUC (0 to 24 hrs) in dog at 1 mg/kg, po administered as single dose; format: ADME, organism-based, Canis lupus familiaris; details: in vivo
Outline: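 Single oral dose of 1 mg/kg. Vehicle was 20% HPBCD for mouse and 0.4% HPMC for dog and monkey. Plasma AUC over 0–24 h, dose-normalized, reported in μM·h.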

[14] = tested on: HCT-116; test: Selectivity ratio of IC50 for human SK-UT-1 cells harboring mutant p53 to IC50 for human HCT116 cells expressing wild type p53; format: functional; outline: as §2
[15] = tested on: HCT-116; test: Selectivity ratio of IC50 for p53 null human H1299 cells to IC50 for human HCT116 cells expressing wild type p53; format: functional; outline: as §2
[16] = Clearance in monkey at 1 mg/kg, iv; format: ADME, organism-based, Macaca mulatta; details: rhesus monkey, in vivo
[17] = target: Cytochrome P450 1A2 (Homo sapiens, UniProt P05177); test: Inhibition of CYP1A2 (unknown origin); format: ADME
Chain of Cytochrome P450 1A2 (P05177 whole entry): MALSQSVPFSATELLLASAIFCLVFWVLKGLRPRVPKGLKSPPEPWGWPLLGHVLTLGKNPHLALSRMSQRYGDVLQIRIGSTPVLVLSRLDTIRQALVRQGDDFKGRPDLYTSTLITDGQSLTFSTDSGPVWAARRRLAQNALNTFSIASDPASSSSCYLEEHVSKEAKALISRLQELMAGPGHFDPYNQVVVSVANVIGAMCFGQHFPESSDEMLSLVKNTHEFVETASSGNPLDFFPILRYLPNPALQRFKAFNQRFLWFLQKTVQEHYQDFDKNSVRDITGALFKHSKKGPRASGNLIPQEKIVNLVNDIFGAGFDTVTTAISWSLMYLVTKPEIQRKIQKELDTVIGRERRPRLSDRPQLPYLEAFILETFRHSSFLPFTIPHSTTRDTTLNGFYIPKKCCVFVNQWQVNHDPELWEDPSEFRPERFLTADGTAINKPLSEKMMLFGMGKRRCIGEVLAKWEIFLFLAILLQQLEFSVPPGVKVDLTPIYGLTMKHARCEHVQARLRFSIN

[18] = Fraction unbound in dog plasma; format: ADME, cell-free, Canis lupus familiaris
[19] = Fraction unbound in mouse plasma; format: ADME, cell-free
[20] = Antitumor activity against human SJSA1 cells xenografted in nude mouse assessed as tumor growth inhibition at 50 mg/kg, po qd administered with cycle of 3 days on, 4 days off for 30 days relative to control; format: functional; details: SJSA-1, po, read-out: TGI
Outline: (§3)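 Nude mice bearing SJSA-1 osteosarcoma xenografts, n = 5 per group. Oral dosing in 20% HPBCD, given either intermittently (daily, 3 days on/4 days off) or continuously daily. Body weight was monitored against a vehicle control group.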

[21] = Antitumor activity against human SJSA1 cells xenografted in nude mouse assessed as tumor growth inhibition at 100 mg/kg, po qd administered with cycle of 3 days on, 4 days off for 30 days relative to control; format: functional; details: SJSA-1, po, read-out: TGI; outline: as §3
[22] = tested on: Mus musculus; test: Toxicity in nude mouse xenografted with human SJSA1 cells assessed as body weight loss at 50 to 200 mg/kg, po qd administered with cycle of 3 days on, 4 days off for 30 days; format: organism-based, SJSA-1; details: in vivo
Outline: (§4)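 Nude mice bearing SJSA-1 osteosarcoma xenografts, n = 5 per group. Dosing was oral in 20% HPBCD, either continuous daily at 100 and 200 mpk or intermittent (daily for 3 days on, 4 days off). Body weight was compared against a vehicle-control group.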

[23] = tested on: Mus musculus; test: Toxicity in nude mouse xenografted with human SJSA1 cells assessed as body weight loss at 100 to 200 mg/kg, po qd continuously for 30 days; format: organism-based, SJSA-1; details: in vivo, 720 h; outline: as §4
[24] = tested on: A549; test: Antitumor activity against human A549 cells xenografted in nude mouse assessed as tumor growth inhibition at 200 mg/kg, po qd continuously for 30 days relative to control; format: functional; details: 720 h, read-out: TGI
Outline: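 Mice bearing A549 NSCLC xenografts. The test agent was given orally, either daily or intermittently (daily for 3 days, then 4 days off). Paclitaxel was given at 20 mg/kg ip weekly, alone or in combination. Read-out was tumor growth inhibition.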

[25] = tested on: MES-SA; test: Antiproliferative activity against human MES-SA cells expressing wild type p53 after 72 hrs by CellTitre-Glo assay; format: functional, cell-based; outline: as §1
[26] = tested on: CWR22R; test: Antiproliferative activity against human 22Rv1 cells expressing wild type p53 after 72 hrs by CellTitre-Glo assay; format: functional, cell-based; outline: as §1
[27] = tested on: MCF7; test: Antiproliferative activity against human MCF7 cells expressing wild type p53 after 72 hrs by CellTitre-Glo assay; format: functional, cell-based; outline: as §1
[28] = tested on: ZR-75-1; test: Antiproliferative activity against human ZR-75-1 cells expressing wild type p53 after 72 hrs by CellTitre-Glo assay; format: functional, cell-based; outline: as §1
[29] = tested on: BC1; test: Antiproliferative activity against human BC1 cells expressing wild type p53 after 72 hrs by CellTitre-Glo assay; format: functional, cell-based; outline: as §1
[30] = tested on: EOL1; test: Antiproliferative activity against human EOL-1 cells expressing wild type p53 after 72 hrs by CellTitre-Glo assay; format: functional, cell-based; outline: as §1
[31] = tested on: A2780; test: Antitumor activity against human A2780 cells xenografted in nude mouse harboring wild type p53 assessed as tumor growth inhibition at 50 mg/kg, po bid continuously for 15 days coadministered with 40 mg/kg, ip, once weekly docetaxel relative to control; format: functional
Outline: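 Wild-type p53 mice bearing A2780 ovarian xenografts. The test agent was given at 50 mg/kg orally twice daily, continuously. Docetaxel was given at 40 mg/kg ip weekly, twice in total. Each was given alone and in combination. Read-out was tumor growth inhibition.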

[32] = tested on: MOLT-4; test: Antiproliferative activity against human MOLT4 cells expressing wild type p53 after 72 hrs by CellTitre-Glo assay; format: functional, cell-based; outline: as §1
[33] = tested on: ML-2; test: Antiproliferative activity against human ML2 cells expressing wild type p53 after 72 hrs by CellTitre-Glo assay; format: functional, cell-based; outline: as §1

**Q.** Which results are given for CCC[C@H]1N(C(=O)c2cnccc2C(F)(F)F)CCC[C@@]1(Oc1csc(C(F)(F)F)c1)C(=O)N1CCN(c2ccccc2OCCCC(=O)O)CC1?
**A.** Activity [1]: Active; Activity [2]: Active; Activity [3]: Active; Activity [4]: Active; Activity [5]: Active; IC50 [6]: 7 nM; IC50 [7]: 80 nM; IC50 [8]: > 50000 nM; EC50 [9]: 100 nM; Papp A→B [10]: 18 ×10⁻⁶ cm/s; Ratio IC50 [11]: >500; solubility [12]: 100 µM (≈ 75.7 µg/mL); AUC/dose [13]: 5.8 µM·h; Ratio IC50 [14]: >500; Ratio IC50 [15]: >500; clearance [16]: 23 mL/min/kg; IC50 [17]: > 50000 nM; fraction unbound [18]: 0.02; fraction unbound [19]: 0.03; inhibition in vivo at 50 mg/kg [20]: 92%; inhibition in vivo at 100 mg/kg [21]: 31%; Activity [22]: Non-toxic; Activity [23]: Non-toxic; inhibition in vivo at 200 mg/kg [24]: 75%; Activity [25]: Active; Activity [26]: Active; Activity [27]: Active; Activity [28]: Active; Activity [29]: Active; Activity [30]: Active; TGI [31]: 81%; Activity [32]: Active; Activity [33]: Active
